Our source for the Activity values is ChEMBL document CHEMBL1156262, “Substituted benzothiophene or benzofuran derivatives as a novel class of bone morphogenetic protein-2 up-regulators: synthesis, structure-activity relationships, and preventive bone loss efficacies in senescence accelerated mice (SAMP6) and ovariectomized rats” (J Med Chem, 2010).

SMILES strings stand for the structures. Activity calls are given as the source filed them. The rule behind the calls is not given here.

Series [1] deals with Rattus norvegicus. Kind of series: Toxicity in rat assessed as pathological changes in lung at 150 mg/kg/day, po after 3 months by histomorphology. The format is organism-based. Further details: route oral. To be noted: in vivo. The method, boiled down:
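Rats, n = 7, given oral doses of 150 mg/kg/day for 3 months. Heart, liver, spleen, lung and kidney examined histologically for pathological change.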

Series [2] can be described thus: Induction of BMP2 expression in mouse calcarial MC3T3-E1 cells stably transfected with mouse BMP2 promotor-luciferase assessed as upregulation rate at 4 uM. It is filed as functional, cell-based. The method, boiled down:
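Reporter assay in murine calvarial MC3T3-E1 cells stably carrying the mouse BMP-2 promoter fused to firefly luciferase (pGL4BMP-2). Cells grown in DMEM with 10% heat-inactivated FBS at 37 °C and 5% CO2. Test compounds at 4.0 μM; lovastatin at 0.4 μM as positive control; 0.1% DMSO as negative control. Up-regulation rate = (RLU of test − RLU of negative control)/RLU of negative control × 100.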

Series [3] has as its system Mus musculus. Description: Induction of bone mineral density in SAMP6 mouse assessed as spine BMD at 30 mg/kg/day, po measured after 3 months. It is filed as functional. In outline:
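SAMP6 mice, 5 months old, n = 5 per group, given compound in 0.5% methylcellulose by gavage daily. Dual-energy X-ray absorptiometry under pentobarbital anaesthesia (50 mg/kg ip), animals prone, at 0, 4, 8 and 12 weeks of treatment. Regions of interest were whole body, spine and left hind leg.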

In series [4] the test system is Mus musculus. Kind of series: Toxicity in SAMP6 mouse assessed as pathological changes in liver at 30 mg/kg/day, po after 3 months by histomorphology. The note with it: in vivo. Also on record: route oral. The format is organism-based. The method, boiled down: (§1)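 SAMP6 mice, n = 5 per group, dosed orally at 30 mg/kg/day in 0.5% methylcellulose for 3 months. Heart, liver, spleen, lung and kidney harvested, weighed and examined histologically. Organ/body weight indexes, body weight, and 24 h water and food intake (g/g body weight) compared with vehicle controls.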

Series [5] has as its system Mus musculus. Kind of series: Toxicity in SAMP6 mouse assessed as pathological changes in lung at 30 mg/kg/day, po after 3 months by histomorphology. Further details: route oral. It is filed as organism-based. To be noted: in vivo. The method, boiled down:
as §1

In series [6] the test system is Rattus norvegicus. Kind of series: Toxicity in rat assessed as pathological increase in body weight at 150 mg/kg/day, po after 3 months. It is filed as organism-based. Further details: route oral. The note with it: in vivo. The method, boiled down: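 Female rats (n = 7) were dosed orally once daily at 150 (mg/kg)/day for 3 months. Body weight, behaviour and fur were observed throughout. At the end, hearts, livers, spleens, lungs and kidneys were sectioned for histological examination of pathological changes.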

Series [7] has as its system Rattus norvegicus. Description: Induction of bone formation in ovariectomized rat assessed as increase in trabecular bone volume percentage at 15 mg/kg/day, po after 3 months. The format is functional, organism-based. The note with it: Trabecula. The method, boiled down: (§2)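 Female rats (205–235 g) randomized by body weight, n = 7 per group: sham, ovariectomized with vehicle, ovariectomized with raloxifene 5 mg/kg/day, and ovariectomized with compound at 7.5, 15 or 30 mg/kg/day. All dosing oral for 3 months. Undecalcified proximal tibia sections analysed by histomorphometry, with comparisons against the sham and ovariectomized groups.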

Series [8] concerns Rattus norvegicus. Kind of series: Induction of bone formation in ovariectomized rat assessed as increase in trabecular bone volume percentage at 7.5 mg/kg/day, po after 3 months. To be noted: Trabecula. It is filed as functional, organism-based. In outline: as §2
Series [9] deals with Mus musculus. Description: Induction of BMP2 expression in SAMP6 mouse osteoblast at 10 mg/kg/day, po after 3 months by immunohistochemical analysis. The format is functional, organism-based. The method, boiled down:
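SAMP6 mice, 5 months old, male and female, n = 5 per group (3 male, 2 female). Dosed by gavage with compound suspended in 0.5% methylcellulose daily for 3 months; the vehicle group received methylcellulose only. Proximal third of the left femur fixed in 4% neutral paraformaldehyde for 24 h, decalcified in 10% EDTA at 4 °C for 4 weeks, then frozen-sectioned at 5 μm. Stained with rabbit polyclonal anti-BMP-2 and an alkaline phosphatase secondary. BMP-2-positive area was taken as a percentage of bone tissue area, averaged over five fields below the epiphyseal plate.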

Series [10] concerns Rattus norvegicus. Description: Prevention of bone loss in po dosed ovariectomized rat assessed as increase in number, thickness, area and connectivity of trabecula after 3 months by histomorphometry Leica Qwin image analysis. The format is functional, organism-based. The method, boiled down: as §2

`CC(=O)c1cc2ccccc2s1`: the Activity result with Rattus norvegicus [1] was “Non-toxic”; in series [2] it was 35.6%; with Mus musculus [3] it was 0.086 g/cm2; in the series on Mus musculus [4], “Non-toxic”; in the series on Mus musculus [5] it was “Non-toxic”; in the series with Rattus norvegicus [6], “Non-toxic”. Moreover, the Activity result in the series on Rattus norvegicus [10] is “Dose-dependent effect”. Further, the outcome with Rattus norvegicus [7], in the series on Rattus norvegicus [8] and in the series on Mus musculus [9] was Active.
